Data published in ChEMBL document CHEMBL1129471, “Orally active squalene synthase inhibitors: bis((acyloxy)alkyl) prodrugs of the alpha-phosphonosulfonic acid moiety” (J Med Chem, 1996).

What was measured:
Assay type in all cases: functional
Rattus norvegicus [1] = assay: Compound was tested for inhibition of cholesterol biosynthesis in rats by oral dosing (po).
How it was run: (§1)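 Fasted rats, dosed orally or intravenously as the line states; the read-out is inhibition of cholesterol biosynthesis from acetate.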

Rattus norvegicus [2] = species: Rattus norvegicus; assay: (§2) Esterase susceptibility was determined from the initial rate of aldehyde release upon incubation of the prodrug with homogenized rat small intestinal mucosa relative to compound 9
Rattus norvegicus [3] = assay: Compound was tested for inhibition of cholesterol biosynthesis in rats by intravenous (iv) dose of 4 uM/Kg; how it was run: as §1
Rattus norvegicus [4] = assay: Compound was tested for inhibition of cholesterol biosynthesis in rats by oral dose of 28 uM/Kg; conditions: at 28 µmol/kg
Rattus norvegicus [5] = assay: Compound was tested for inhibition of cholesterol biosynthesis in rats by intravenous (iv) dose of 22 uM/Kg; how it was run: as §1
Rattus norvegicus [6] = assay: Compound was tested for inhibition of cholesterol biosynthesis in rats by intravenous (iv) dosing.; how it was run: as §1
Rattus norvegicus [7] = species: Rattus norvegicus; assay: as §2; remark: listed apart in the source
How it was run: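 A rat intestinal mucosal esterase preparation was incubated with 200 μM prodrug in 20 mM Tris, pH 7.0, at 37 °C. Timed aliquots were quenched with 0.5 M sodium acetate, pH 3.8. Released aldehyde was measured colorimetrically with methylbenzothiazolinehydrazone/ferric chloride (A625) against an aldehyde standard curve. Initial rate is given as pmol aldehyde/min per esterase unit, normalised to a reference prodrug.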

CCC(=O)OC(OP(=O)(OC(OC(=O)CC)C(C)C)C(CCCc1cccc(Oc2ccccc2)c1)S(=O)(=O)O)C(C)C (centres undefined)
ED50 (Rattus norvegicus [1]): 7.9 µmol/kg

CC(C)=CCC/C(C)=C/CC/C(C)=C/CCCC(P(=O)(OCOC(=O)CC1CCCCC1)OCOC(=O)CC1CCCCC1)S(=O)(=O)[O-].[K+] (centres undefined)
ED50 (Rattus norvegicus [1]): 4.1 µmol/kg | Relative esterase susceptibility (Rattus norvegicus [2]): 0.49 | Inhibition (Rattus norvegicus [3]): -35%

CC(C)=CCC/C(C)=C/CC/C(C)=C/CCCC(P(=O)(OC(C)OC(=O)C(C)(C)C)OC(C)OC(=O)C(C)(C)C)S(=O)(=O)[O-].[K+] (centres undefined)
Relative esterase susceptibility (Rattus norvegicus [2]): 0.2 | Inhibition (Rattus norvegicus [4]): -35%

CCC(=O)OC(C)OP(=O)(OC(C)OC(=O)CC)C(CCCc1cccc(Oc2ccccc2)c1)S(=O)(=O)[O-].[K+] (centres undefined)
ED50 (Rattus norvegicus [1]): 12.6 µmol/kg | Relative esterase susceptibility (Rattus norvegicus [2]): 17

CC(C)=CCC/C(C)=C/CC/C(C)=C/CCCC(P(=O)(OCOC(=O)C(C)(C)C)OCOC(=O)C(C)(C)C)S(=O)(=O)[O-].[K+] (centres undefined)
ED50 (Rattus norvegicus [1]): 3.9 µmol/kg | Inhibition (Rattus norvegicus [5]): -40% | Relative esterase susceptibility (Rattus norvegicus [2]): 1

CC(C)=CCC/C(C)=C/CC/C(C)=C/CCCC(P(=O)(OCOC(=O)c1ccccc1)OCOC(=O)c1ccccc1)S(=O)(=O)[O-].[K+] (centres undefined)
ED50 (Rattus norvegicus [1]): 15 µmol/kg | Relative esterase susceptibility (Rattus norvegicus [2]): 1.5 | ED50 (Rattus norvegicus [6]): 1.5 µmol/kg

CCCCCCC(=O)OCOP(=O)(OCOC(=O)CCCCCC)C(CCC/C=C(\C)CC/C=C(\C)CCC=C(C)C)S(=O)(=O)[O-].[K+] (centres undefined)
ED50 (Rattus norvegicus [1]): 14 µmol/kg | Relative esterase susceptibility (Rattus norvegicus [2]): 6.5 | ED50 (Rattus norvegicus [6]): 0.18 µmol/kg

CCC(=O)OC(OP(=O)(OC(OC(=O)CC)C(C)C)C(CCC/C=C(\C)CC/C=C(\C)CCC=C(C)C)S(=O)(=O)[O-])C(C)C.[K+] (centres undefined)
Relative esterase susceptibility (Rattus norvegicus [2]): 1.1 | Inhibition (Rattus norvegicus [4]): -43%

CC(C)C(=O)OC(OP(=O)(OC(OC(=O)C(C)C)C(C)C)C(CCCc1cccc(Oc2ccccc2)c1)S(=O)(=O)[O-])C(C)C.[K+] (centres undefined)
Inhibition (Rattus norvegicus [4]): -45%

CCC(=O)OC(C)OP(=O)(OC(C)OC(=O)CC)C(CCC/C=C(\C)CC/C=C(\C)CCC=C(C)C)S(=O)(=O)[O-].[K+] (centres undefined)
ED50 (Rattus norvegicus [1]): 11.6 µmol/kg | Relative esterase susceptibility (Rattus norvegicus [2]): 1.7 | ED50 (Rattus norvegicus [6]): 7 µmol/kg

CC(OC(=O)C(C)C)OP(=O)(OC(C)OC(=O)C(C)C)C(CCCc1cccc(Oc2ccccc2)c1)S(=O)(=O)O (centres undefined)
ED50 (Rattus norvegicus [1]): 10.1 µmol/kg

CC(OC(=O)C(C)(C)C)OP(=O)(OC(C)OC(=O)C(C)(C)C)C(CCCc1cccc(Oc2ccccc2)c1)S(=O)(=O)[O-].[K+] (centres undefined)
ED50 (Rattus norvegicus [1]): 12.8 µmol/kg | Relative esterase susceptibility (Rattus norvegicus [2]): 0.45

CC(C)(C)C(=O)OCOP(=O)(OCOC(=O)C(C)(C)C)C(CCCc1cccc(Oc2ccccc2)c1)S(=O)(=O)[O-].[K+] (centres undefined)
ED50 (Rattus norvegicus [1]): 3.5 µmol/kg | Relative esterase susceptibility (Rattus norvegicus [2]): 15 | ED50 (Rattus norvegicus [6]): 1.7 µmol/kg

CCC(=O)OC(CC)OP(=O)(OC(CC)OC(=O)CC)C(CCCc1cccc(Oc2ccccc2)c1)S(=O)(=O)O (centres undefined)
ED50 (Rattus norvegicus [1]): 10.9 µmol/kg

CC(C)=CCC/C(C)=C/CC/C(C)=C/CCCC(P(=O)(OCOC(=O)C(C)C)OCOC(=O)C(C)C)S(=O)(=O)[O-].[K+] (centres undefined)
ED50 (Rattus norvegicus [1]): 18.8 µmol/kg | Relative esterase susceptibility (Rattus norvegicus [7]): 8.1 | ED50 (Rattus norvegicus [6]): 1.7 µmol/kg

CC(C)=CCC/C(C)=C/CC/C(C)=C/CCCC(P(=O)(OC(C)OC(=O)c1ccccc1)OC(C)OC(=O)c1ccccc1)S(=O)(=O)[O-].[K+] (centres undefined)
Relative esterase susceptibility (Rattus norvegicus [2]): 0.21 | Inhibition (Rattus norvegicus [4]): -33%

CC(C)=CCC/C(C)=C/CC/C(C)=C/CCCC(P(=O)(O)O)S(=O)(=O)O (centres undefined)
ED50 (Rattus norvegicus [1]): 16.5 µmol/kg | ED50 (Rattus norvegicus [6]): 0.25 µmol/kg

O=P(O)(O)C(CCCc1cccc(Oc2ccccc2)c1)S(=O)(=O)O (centres undefined)
ED50 (Rattus norvegicus [1]): 19.5 µmol/kg | ED50 (Rattus norvegicus [6]): 0.2 µmol/kg
